What was measured:
Type in all cases: functional, cell-based
[1] = biological target: Trace amine-associated receptor 1 (Rattus norvegicus) (UniProt Q923Y9); test: Efficacy at rat TAAR1 expressed in HEK293 cells assessed as stimulation of cAMP production at 10 uM relative to 3-iodothyronamine
[2] = biological target: Trace amine-associated receptor 1 (Mus musculus) (UniProt Q923Y8); test: Efficacy at mouse TAAR1 expressed in HEK293 cells assessed as stimulation of cAMP production at 10 uM relative to 3-iodothyronamine
Trace amine-associated receptor 1 (Mus musculus), sequence (Q923Y8 whole entry, the tested form may be a part): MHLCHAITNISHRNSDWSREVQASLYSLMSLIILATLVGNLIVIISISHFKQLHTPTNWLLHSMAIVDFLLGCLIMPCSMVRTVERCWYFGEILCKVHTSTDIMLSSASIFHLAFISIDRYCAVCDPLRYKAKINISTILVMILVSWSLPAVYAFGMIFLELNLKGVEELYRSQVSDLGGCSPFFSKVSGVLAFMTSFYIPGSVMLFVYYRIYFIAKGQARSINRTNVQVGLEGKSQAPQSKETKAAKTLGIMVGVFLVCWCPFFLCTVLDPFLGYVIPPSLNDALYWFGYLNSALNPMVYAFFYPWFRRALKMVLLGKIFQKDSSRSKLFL

[3] = biological target: Trace amine-associated receptor 1 (Mus musculus) (UniProt Q923Y8); test: Antagonist activity at mouse TAAR1 expressed in HEK293 cells at 10 uM assessed as inhibition of 3-iodothyronamine-induced cAMP production; set-up: scale not given: the % may be the effect or the level left
In short: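 Cells harvested in Krebs-Ringer-HEPES, preincubated 20-30 min with 200 µM IBMX, then exposed 1 h at 37 °C in KRH with 133 µM IBMX plus test compound at 10 µM (DMSO vehicle; forskolin 10 µM control). Cells lysed by boiling; cAMP measured by enzyme-fragment-complementation luminescence.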

[4] = biological target: Trace amine-associated receptor 1 (Mus musculus, UniProt Q923Y8); test: Activity at mouse TAAR1 expressed in HEK293 cells assessed as cAMP production
Trace amine-associated receptor 1 (Mus musculus, UniProt Q923Y8), sequence (Q923Y8 whole entry): as the sequence (Q923Y8 whole entry, the tested form may be a part) above
In short: (§1)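 HEK293 cells stably expressing rat or mouse TAAR1, kept in fresh medium ≥2 h, harvested in KRH, preincubated 20-30 min with 200 µM IBMX. Cells boiled 20 min in acetate buffer. cAMP in cleared lysate read by EFC luminescence kit (18 h dark). Responses given as % of T1AM. EC50 from concentration-response fit, mean ± SEM of N independent triplicate runs.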

[5] = biological target: Trace amine-associated receptor 1 (Rattus norvegicus, UniProt Q923Y9); test: Activity at rat TAAR1 expressed in HEK293 cells assessed as cAMP production; in short: as §1
Trace amine-associated receptor 1 (Rattus norvegicus, UniProt Q923Y9), sequence (Q923Y9 whole entry): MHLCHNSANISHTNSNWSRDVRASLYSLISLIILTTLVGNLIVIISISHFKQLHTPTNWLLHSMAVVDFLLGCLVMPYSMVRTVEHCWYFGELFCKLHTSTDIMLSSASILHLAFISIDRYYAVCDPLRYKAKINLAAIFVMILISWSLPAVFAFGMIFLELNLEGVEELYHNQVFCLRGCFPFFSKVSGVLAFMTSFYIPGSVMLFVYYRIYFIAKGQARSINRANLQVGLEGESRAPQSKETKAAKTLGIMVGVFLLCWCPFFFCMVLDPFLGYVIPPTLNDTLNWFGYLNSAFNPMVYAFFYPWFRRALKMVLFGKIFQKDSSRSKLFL

Trace amine-associated receptor 1 (Rattus norvegicus), sequence (Q923Y9 whole entry): as above

Compound | Emax [1] | Emax [2] | Activity [3] | EC50 [4] | EC50 [5]
NCCc1ccc(Oc2ccc(O)cc2)c(I)c1 | 100% | 100% | 30% | 314 nM | 33 nM
NCC(C#Cc1ccccc1)c1ccc(Oc2ccccc2)cc1 (configuration not stated) | 119% | 2% |  | > 1000 nM | 62 nM
NCC(Cc1ccccc1)c1ccc(Oc2ccccc2)cc1 (configuration not stated) | 92% | 31% |  | > 1000 nM | 140 nM
NCC(c1ccccc1)c1ccc(O)c2ccccc12 (configuration not stated) | 89% | 14% |  | > 1000 nM | 716 nM
CC(C)(CN)c1ccc(Oc2ccccc2)cc1 | 13% | 18% |  | > 1000 nM | > 1000 nM
NCC(c1ccccc1)c1ccc(Oc2ccccc2)c2ccccc12 (configuration not stated) | 100% | 0% |  | > 1000 nM | 52 nM
NCCc1ccc(Oc2ccccc2)cc1 | 93% | 85% |  | 420 nM | 63 nM
C#CC(CN)c1ccc(Oc2ccccc2)cc1 (configuration not stated) | 105% | 79% |  | 929 nM | 41 nM
CN(C)CCCNC(=O)c1ccc(Oc2ccccc2)cc1 | 2% | 0% |  | > 1000 nM | > 1000 nM
NCC(c1ccccc1)c1ccc(Oc2ccccc2)cc1 (configuration not stated) | 103% | 35% |  | > 1000 nM | 28 nM
NCC(c1ccccc1)c1cccc(Oc2ccccc2)c1 (configuration not stated) | 131% | 15% |  | > 1000 nM | 19 nM
NCCc1ccc(Oc2ccccc2)c2ccccc12 | 113% | 104% |  | 101 nM | 26 nM
COc1ccc(C(CN)c2ccccc2)c2ccccc12 (configuration not stated) | 71% | 14% |  | > 1000 nM | 270 nM
CC(CN)c1ccc(Oc2ccccc2)cc1 (configuration not stated) | 94% | 72% |  | > 1000 nM | 250 nM

From ChEMBL document CHEMBL1143684, “Exploring the structure-activity relationship of the ethylamine portion of 3-iodothyronamine for rat and mouse trace amine-associated receptor 1” (J Med Chem, 2007)
